Source: ChEMBL document CHEMBL1149632, “New cytotoxic diterpenylnaphthohydroquinone derivatives obtained from a natural diterpenoid” (2007)

Test system: A549
Experiment: Antineoplastic cytotoxicity against human A549 cells after 72 hrs by SRB method
Assay type: functional
Settings: A549, 72 h
Summary of the method: (§1)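 Cells seeded at 5 × 10^3 per well in RPMI and left to attach for 18 h in drug-free medium. Compounds were then added in DMSO/H2O (3:7) and exposed for 72 h. Cells were fixed with cold 50% TCA for 60 min at 4 °C and stained with 0.4% SRB in 1% acetic acid for 10 min at rt. Bound dye was solubilised in Tris and read at 490 nm. GI50 from 100×[(T−T0)/(C−T0)]=50.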

| Structure (SMILES) | GI50 [µM] |
| --- | --- |
| C=C1CC[C@@H]2[C@](C)(CCC[C@]2(C)C(=O)O)[C@H]1CCc1ccc2c(c1)C(=O)C=CC2=O | > 7.4 |
| C=C1CC[C@@H]2[C@](C)(CCC[C@]2(C)C(=O)OC)[C@H]1/C=C/c1ccc2c(OC)ccc(OC)c2c1 | > 22.3 |
| C=C1CC[C@@H]2[C@](C)(CCC[C@]2(C)C(=O)O)[C@H]1CCC1=CCc2c(OC(C)=O)ccc(OC(C)=O)c2C1 | 2.5 |
| C=C1CC[C@@H]2[C@](C)(CCC[C@]2(C)C(=O)OC)[C@H]1CCC1=CCc2c(OC(C)=O)ccc(OC(C)=O)c2C1 | 0.51 |
| C=C1[C@H](O)C[C@@H]2[C@](C)(CCC[C@]2(C)C(=O)OC)[C@H]1CCc1ccc2c(OC(C)=O)ccc(OC(C)=O)c2c1 | 1.6 |
| COC(=O)[C@@]1(C)CCC[C@]2(C)C(CCc3ccc4c(OC)ccc(OC)c4c3)=C(OOC(C)(C)C)CC[C@@H]12 | > 18.6 |
| C=C1C(=O)C[C@@H]2[C@](C)(CCC[C@]2(C)C(=O)OC)[C@H]1CCc1ccc2c(OCc3ccccc3)ccc(OCc3ccccc3)c2c1 | 14.8 |
| C=C1CC[C@H]2[C@@](C)(CCC[C@@]2(C)C(=O)OC)[C@@H]1CCc1ccc2c(c1)C(=O)c1cc(CC[C@H]3C(=C)CC[C@@H]4[C@]3(C)CCC[C@]4(C)C(=O)OC)ccc1C2=O | > 4.1 |
| C=C1CC[C@@H]2[C@](C)(CCC[C@]2(C)C(=O)OC)[C@]1(O)CCc1ccc2c(OCc3ccccc3)ccc(OCc3ccccc3)c2c1 | 12.4 |
| C=C1CC[C@@H]2[C@](C)(CCC[C@]2(C)C(=O)OC)[C@H]1CCc1ccc2c(c1)C(=O)C=CC2=O | 0.2 |
| C=C1CC[C@@H]2[C@](C)(CCC[C@]2(C)C(=O)O)[C@H]1CCc1ccc2c(OC(C)=O)ccc(OC(C)=O)c2c1 | 0.24 |
| C=C1CC[C@@H]2[C@](C)(CCC[C@]2(C)C(=O)OC)[C@H]1CCc1ccc2c(OC(C)=O)ccc(OC(C)=O)c2c1 | 0.12 |
| C=C1C(=O)C[C@@H]2[C@](C)(CCC[C@]2(C)C(=O)OC)[C@H]1CCc1ccc2c(OC)ccc(OC)c2c1 | 3.7 |
| COC(=O)[C@@]1(C)CCC[C@]2(C)C(CCc3ccc4c(OC)ccc(OC)c4c3)=C(C)CC[C@@H]12 | > 6.7 |
| COC(=O)[C@@]1(C)CCC[C@]2(C)C(CCc3ccc4c(OCc5ccccc5)ccc(OCc5ccccc5)c4c3)=C(C)CC[C@@H]12 | 15.2 |
| C=C1CC[C@@H]2[C@](C)(CCC[C@]2(C)C(=O)OC)[C@H]1CCc1ccc2c(OC)ccc(OC)c2c1 | > 6.7 |
| COC(=O)[C@@]1(C)CCC[C@]2(C)C(CCc3ccc4c(OC(C)=O)ccc(OC(C)=O)c4c3)=C(C)CC[C@@H]12 | 0.24 |
| C=C1[C@H](O)C[C@@H]2[C@](C)(CCC[C@]2(C)C(=O)OC)[C@H]1CCc1ccc2c(OC)ccc(OC)c2c1 | > 6.4 |
| C=C1C(=O)C[C@@H]2[C@](C)(CCC[C@]2(C)C(=O)OC)[C@H]1CCc1ccc2c(OC(C)=O)ccc(OC(C)=O)c2c1 | 2.3 |
| COC(=O)[C@@]1(C)CCC[C@]2(C)C(CCc3ccc4c(OC(C)=O)ccc(OC(C)=O)c4c3)=C(C)[C@@H](O)C[C@@H]12 | 4.8 |
| C=C1CC[C@@H]2[C@](C)(CCC[C@]2(C)C(=O)OC)[C@H]1CCc1ccc2c(OCc3ccccc3)ccc(OCc3ccccc3)c2c1 | > 5 |
| C=C1CC[C@@H]2[C@](C)(CCC[C@]2(C)C(=O)OCc2ccccc2)[C@H]1CCc1ccc2c(OCc3ccccc3)ccc(OCc3ccccc3)c2c1 | 6.5 |
| C=C1[C@H](O)C[C@@H]2[C@](C)(CCC[C@]2(C)C(=O)OC)[C@H]1CCc1ccc2c(OCc3ccccc3)ccc(OCc3ccccc3)c2c1 | > 4.9 |
| COC(=O)[C@@]1(C)CCC[C@]2(C)C(CCc3ccc4c(OC(C)=O)ccc(OC(C)=O)c4c3)=C(C)C(=O)C[C@@H]12 | 0.19 |
| C=C1CC[C@@H]2[C@](C)(CCC[C@]2(C)C(=O)OC)[C@]1(O)CCc1ccc2c(OC)ccc(OC)c2c1 | > 21.5 |

Test system: not listed separately
Experiment: Antineoplastic cytotoxicity against human MEL28 cells after 72 hrs by SRB method
Assay type: functional
Settings: SK-MEL-28, 72 h
Summary of the method: as §1

| Structure (SMILES) | GI50 [µM] |
| --- | --- |
| C=C1CC[C@@H]2[C@](C)(CCC[C@]2(C)C(=O)O)[C@H]1CCc1ccc2c(c1)C(=O)C=CC2=O | 5.7 |
| C=C1CC[C@@H]2[C@](C)(CCC[C@]2(C)C(=O)O)[C@H]1CCC1=CCc2c(OC(C)=O)ccc(OC(C)=O)c2C1 | 5 |
| C=C1CC[C@@H]2[C@](C)(CCC[C@]2(C)C(=O)OC)[C@H]1CCC1=CCc2c(OC(C)=O)ccc(OC(C)=O)c2C1 | 0.68 |
| COC(=O)[C@@]1(C)CCC[C@]2(C)C(CCc3ccc4c(OC)ccc(OC)c4c3)=C(OOC(C)(C)C)CC[C@@H]12 | > 18.6 |
| C=C1CC[C@H]2[C@@](C)(CCC[C@@]2(C)C(=O)OC)[C@@H]1CCc1ccc2c(c1)C(=O)c1cc(CC[C@H]3C(=C)CC[C@@H]4[C@]3(C)CCC[C@]4(C)C(=O)OC)ccc1C2=O | > 4.1 |
| C=C1CC[C@@H]2[C@](C)(CCC[C@]2(C)C(=O)OC)[C@]1(O)CCc1ccc2c(OCc3ccccc3)ccc(OCc3ccccc3)c2c1 | 9 |
| C=C1CC[C@@H]2[C@](C)(CCC[C@]2(C)C(=O)OC)[C@H]1CCc1ccc2c(c1)C(=O)C=CC2=O | 0.2 |
| C=C1CC[C@@H]2[C@](C)(CCC[C@]2(C)C(=O)O)[C@H]1CCc1ccc2c(OC(C)=O)ccc(OC(C)=O)c2c1 | 0.24 |
| C=C1CC[C@@H]2[C@](C)(CCC[C@]2(C)C(=O)OC)[C@H]1CCc1ccc2c(OC(C)=O)ccc(OC(C)=O)c2c1 | 0.12 |
| COC(=O)[C@@]1(C)CCC[C@]2(C)C(CCc3ccc4c(OC)ccc(OC)c4c3)=C(C)CC[C@@H]12 | > 6.7 |
| C=C1CC[C@@H]2[C@](C)(CCC[C@]2(C)C(=O)OC)[C@H]1CCc1ccc2c(OC)ccc(OC)c2c1 | > 6.7 |
| C=C1[C@H](O)C[C@@H]2[C@](C)(CCC[C@]2(C)C(=O)OC)[C@H]1CCc1ccc2c(OC)ccc(OC)c2c1 | > 6.4 |
| C=C1CC[C@@H]2[C@](C)(CCC[C@]2(C)C(=O)OC)[C@H]1CCc1ccc2c(OCc3ccccc3)ccc(OCc3ccccc3)c2c1 | > 5 |
| C=C1[C@H](O)C[C@@H]2[C@](C)(CCC[C@]2(C)C(=O)OC)[C@H]1CCc1ccc2c(OCc3ccccc3)ccc(OCc3ccccc3)c2c1 | > 4.9 |

Test system: HT-29
Experiment: Antineoplastic cytotoxicity against human HT29 cells after 72 hrs by SRB method
Assay type: functional
Settings: HT-29, 72 h
Summary of the method: as §1

| Structure (SMILES) | GI50 [µM] |
| --- | --- |
| C=C1CC[C@@H]2[C@](C)(CCC[C@]2(C)C(=O)O)[C@H]1CCc1ccc2c(c1)C(=O)C=CC2=O | 5.7 |
| C=C1CC[C@@H]2[C@](C)(CCC[C@]2(C)C(=O)OC)[C@H]1/C=C/c1ccc2c(OC)ccc(OC)c2c1 | > 22.3 |
| C=C1CC[C@@H]2[C@](C)(CCC[C@]2(C)C(=O)O)[C@H]1CCC1=CCc2c(OC(C)=O)ccc(OC(C)=O)c2C1 | 10.1 |
| C=C1CC[C@@H]2[C@](C)(CCC[C@]2(C)C(=O)OC)[C@H]1CCC1=CCc2c(OC(C)=O)ccc(OC(C)=O)c2C1 | 1.38 |
| C=C1[C@H](O)C[C@@H]2[C@](C)(CCC[C@]2(C)C(=O)OC)[C@H]1CCc1ccc2c(OC(C)=O)ccc(OC(C)=O)c2c1 | 1 |
| COC(=O)[C@@]1(C)CCC[C@]2(C)C(CCc3ccc4c(OC)ccc(OC)c4c3)=C(OOC(C)(C)C)CC[C@@H]12 | > 18.6 |
| C=C1C(=O)C[C@@H]2[C@](C)(CCC[C@]2(C)C(=O)OC)[C@H]1CCc1ccc2c(OCc3ccccc3)ccc(OCc3ccccc3)c2c1 | 8.1 |
| C=C1CC[C@H]2[C@@](C)(CCC[C@@]2(C)C(=O)OC)[C@@H]1CCc1ccc2c(c1)C(=O)c1cc(CC[C@H]3C(=C)CC[C@@H]4[C@]3(C)CCC[C@]4(C)C(=O)OC)ccc1C2=O | > 4.1 |
| C=C1CC[C@@H]2[C@](C)(CCC[C@]2(C)C(=O)OC)[C@]1(O)CCc1ccc2c(OCc3ccccc3)ccc(OCc3ccccc3)c2c1 | 12.4 |
| C=C1CC[C@@H]2[C@](C)(CCC[C@]2(C)C(=O)OC)[C@H]1CCc1ccc2c(c1)C(=O)C=CC2=O | 0.2 |
| C=C1CC[C@@H]2[C@](C)(CCC[C@]2(C)C(=O)O)[C@H]1CCc1ccc2c(OC(C)=O)ccc(OC(C)=O)c2c1 | 0.24 |
| C=C1CC[C@@H]2[C@](C)(CCC[C@]2(C)C(=O)OC)[C@H]1CCc1ccc2c(OC(C)=O)ccc(OC(C)=O)c2c1 | 0.5 |
| C=C1C(=O)C[C@@H]2[C@](C)(CCC[C@]2(C)C(=O)OC)[C@H]1CCc1ccc2c(OC)ccc(OC)c2c1 | 3.2 |
| COC(=O)[C@@]1(C)CCC[C@]2(C)C(CCc3ccc4c(OC)ccc(OC)c4c3)=C(C)CC[C@@H]12 | > 6.7 |
| COC(=O)[C@@]1(C)CCC[C@]2(C)C(CCc3ccc4c(OCc5ccccc5)ccc(OCc5ccccc5)c4c3)=C(C)CC[C@@H]12 | > 16.6 |
| C=C1CC[C@@H]2[C@](C)(CCC[C@]2(C)C(=O)OC)[C@H]1CCc1ccc2c(OC)ccc(OC)c2c1 | > 6.7 |
| COC(=O)[C@@]1(C)CCC[C@]2(C)C(CCc3ccc4c(OC(C)=O)ccc(OC(C)=O)c4c3)=C(C)CC[C@@H]12 | 0.24 |
| C=C1[C@H](O)C[C@@H]2[C@](C)(CCC[C@]2(C)C(=O)OC)[C@H]1CCc1ccc2c(OC)ccc(OC)c2c1 | > 6.4 |
| C=C1C(=O)C[C@@H]2[C@](C)(CCC[C@]2(C)C(=O)OC)[C@H]1CCc1ccc2c(OC(C)=O)ccc(OC(C)=O)c2c1 | 4.4 |
| COC(=O)[C@@]1(C)CCC[C@]2(C)C(CCc3ccc4c(OC(C)=O)ccc(OC(C)=O)c4c3)=C(C)[C@@H](O)C[C@@H]12 | 4.8 |
| C=C1CC[C@@H]2[C@](C)(CCC[C@]2(C)C(=O)OC)[C@H]1CCc1ccc2c(OCc3ccccc3)ccc(OCc3ccccc3)c2c1 | > 5 |
| C=C1CC[C@@H]2[C@](C)(CCC[C@]2(C)C(=O)OCc2ccccc2)[C@H]1CCc1ccc2c(OCc3ccccc3)ccc(OCc3ccccc3)c2c1 | 4.4 |
| C=C1[C@H](O)C[C@@H]2[C@](C)(CCC[C@]2(C)C(=O)OC)[C@H]1CCc1ccc2c(OCc3ccccc3)ccc(OCc3ccccc3)c2c1 | > 4.9 |
| COC(=O)[C@@]1(C)CCC[C@]2(C)C(CCc3ccc4c(OC(C)=O)ccc(OC(C)=O)c4c3)=C(C)C(=O)C[C@@H]12 | 0.19 |
| C=C1CC[C@@H]2[C@](C)(CCC[C@]2(C)C(=O)OC)[C@]1(O)CCc1ccc2c(OC)ccc(OC)c2c1 | > 21.5 |
